Each structure is given as a SMILES string.

In general, IC50 refers to the concentration needed to halve the response being measured. Read a high IC50 as lower potency.

For the first experiment, the target named is T1, HNE (Homo sapiens, UniProt P08246).
T1 sequence (P08246 30-247 limits assumed): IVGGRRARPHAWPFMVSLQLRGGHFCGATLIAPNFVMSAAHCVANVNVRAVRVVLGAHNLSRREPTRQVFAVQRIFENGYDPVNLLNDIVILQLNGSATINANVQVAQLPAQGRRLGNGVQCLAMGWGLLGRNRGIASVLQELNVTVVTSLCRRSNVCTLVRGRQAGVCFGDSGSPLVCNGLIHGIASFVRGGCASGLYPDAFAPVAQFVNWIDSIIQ
The experiment in a line: HNE inhibition assay. The format is biochemical.
Details: not given
The method, boiled down: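 Human neutrophil elastase (20 mU/mL) in 200 mM Tris–HCl pH 7.5, 0.01% BSA, 0.05% Tween-20, with test compound at varied concentrations (DMSO final 1%, top 50 µM). Reaction started with 25 µM substrate. Fluorescence (ex 355/em 460 nm) read every 30 s for 10 min at 25 °C. IC50 from % inhibition vs log concentration (≥6 points). Mean ± SD of three independent experiments.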
In the case of `CCOC(=O)c1cn(C(=O)c2ccc(C)cc2)c2cc(Br)ccc12` [7c, Ethyl 6-bromo-1-(4-methylbenzoyl)-1H-indole-3-carboxylate], the IC50 is 10.5 ± 1.7 µM.
Still for that read-out and setting: the value for `CCOC(=O)c1cn(C(=O)c2ccc(Cl)cc2)c2ccccc12` [2e, Ethyl 1-(4-chlorobenzoyl)-1H-indole-3-carboxylate] was 3.8 ± 0.4 µM; that for `CCOC(=O)c1cn(C(=O)c2ccc(C)cc2)c2ccc([N+](=O)[O-])cc12` [7e, Ethyl 1-(4-methylbenzoyl)-5-nitro-1H-indole-3-carboxylate] was 13.2 ± 1.8 µM.
The compound `CCOC(=O)c1cn(C(=O)c2cccc(C)c2)c2ccc([N+](=O)[O-])cc12` [7d, Ethyl 1-(3-methylbenzoyl)-5-nitro-1H-indole-3-carboxylate] displayed an IC50 of 2.4 ± 0.4 µM.
Take `Cc1ccc(C(=O)n2cc(C(=O)Nc3ccccc3)c3ccccc32)cc1` [5c, 1-(4-methylbenzoyl)-N-phenyl-1H-indole-3-carboxamide]: the IC50 was 45.3 ± 6.7 µM.
Consider `CCOC(=O)c1cn(C(=O)c2cccc(C)c2)c2ccc(Br)cc12` [7a, Ethyl 5-bromo-1-(3-methylbenzoyl)-1H-indole-3-carboxylate], for which 21.6 ± 3.3 µM corresponded to half-maximal inhibition (IC50).
For `CCOC(=O)c1cn(C(=O)c2ccc(F)cc2)c2ccccc12` [2g, Ethyl 1-(4-fluorobenzoyl)-1H-indole-3-carboxylate], the IC50 stood at 12.2 ± 2.3 µM.

Still in this experiment, the particulars now being: highest tested concentration 50 µM.
As to `Cc1ccc(S(=O)(=O)n2cc(C(=O)Nc3ccccc3)c3ccccc32)cc1` [5f, N-phenyl-1-tosyl-1H-indole-3-carboxamide], the “HNE inhibitory activity (in words)” value is “lack of activity”.
As for `CCOC(=O)c1cn(C(=O)c2cccc(C)c2)c2cc(Br)ccc12` [7b, Ethyl 6-bromo-1-(3-methylbenzoyl)-1H-indole-3-carboxylate], the “HNE inhibitory activity (in words)” value is on record as “no activity”.
Same read-out and setting: then `CCOC(=O)c1cn(C(=O)c2cccc(Cl)c2)c2ccccc12` [2f, Ethyl 1-(3-chlorobenzoyl)-1H-indole-3-carboxylate], with “inactive”; and `CCOC(=O)c1cn(-c2cccc(C)c2)c2ccccc12` [2a, Ethyl 1-(m-tolyl)-1H-indole-3-carboxylate], with “lack of activity”; and `CCOC(=O)c1cn(C(=O)c2cccc(C)c2)c2ccccc12` [2c, Ethyl 1-(3-methylbenzoyl)-1H-indole-3-carboxylate], with “inactive”.
Regarding `CCOC(=O)c1cn(C(=O)c2ccc(C)cc2)c2ccc(N)cc12` [compound 8, Ethyl 5-amino-1-(4-methylbenzoyl)-1H-indole-3-carboxylate], the “HNE inhibitory activity (in words)” value is recorded as “no activity”.
Still for that read-out and setting: then `CCOC(=O)c1cn(C(=O)c2ccc(C)cc2)c2ccc(NC(C)=O)cc12` [compound 9, Ethyl 5-acetamido-1-(4-methylbenzoyl)-1H-indole-3-carboxylate], with “no activity”.

Source of the values: PMC5062748 (Drug development research, 2016).
